According to paper PMC9420810 (Nature microbiology, 2022):

How the values were obtained:
[1] = read-out: KD of haem binding; cited from earlier work
[2] = UV-Vis spectroscopy of haem binding to synthesized peptide; settings: haem reduced by excess sodium dithionite, anaerobic chamber
Outline: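 Hemin is dissolved in 0.1 M NaOH and used within 30 min. Its stock concentration is set by pyridine hemochrome absorbance at 557 nm (ε 34.7 mM⁻¹ cm⁻¹). Peptide and haem are mixed in water (pH 7.4) in 96-well plates. After shaking at 100 rpm for 15 s, spectra are recorded from 300 to 700 nm in 5 nm steps on a plate reader.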

S. meliloti [3] = assay: Radioactive 55Fe uptake assay; type: cell-based, Sinorhizobium meliloti
Outline: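 Cells are grown in LB to OD600 0.2, pelleted and held 1 h in minimal medium with 5 μM FeSO₄. Then 2 μM peptide and 100 μM sodium ascorbate are added for 30 min. At time 0, 1 μM ⁵⁵FeCl₃ with ascorbate is added. Timed 1 ml samples are quenched in ice-cold buffer (0.1 M Tris, 1 mM ascorbate, 100 μM FeSO₄, pH 6.0) and vacuum-filtered on 0.45 μm filters. Filters are scintillation-counted, and counts are normalised to protein.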

Aβ (1-42)-haem complex = assay: Peroxidase assay; type: biochemical, human; settings: equimolar addition of NCR247, TMB substrate, 370 nm and 652 nm
Outline: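 Haem complex, with or without equimolar peptide, is added to TMB substrate solution (TMB:peroxide 1:1) in 96-well plates. Reaction progress is followed in a plate reader by absorbance at 370 and 652 nm. Values are the mean of three independent replicates ± s.d.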

S. meliloti [4] = assay: ICP-MS total iron content of cells; type: cell-based, Sinorhizobium meliloti; settings: 2 μM NCR247, ICP-MS, normalized to protein
Outline: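 Equal numbers of cells are pelleted for ICP-MS metal analysis. Protein is measured from the same number of cells, and metal content is normalised to protein.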

Cytochrome c = assay: UV-Vis test of haem sequestration from Cytochrome c; type: binding; settings: excess NCR247 added to Cytochrome c, UV-Vis spectrum
[5] = test system: iron uptake genes (hmuP) and rirA in S. meliloti; assay: qRT-PCR of iron-related genes; type: cell-based, Sinorhizobium meliloti
Outline: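 Cells are grown in LB to OD600 0.2, pelleted and resuspended for 1 h in minimal medium with or without FeSO₄, then exposed to peptide for 30 min. Transcript levels are measured by qRT-PCR and expressed as starting quantities normalised to the reference gene SMc00128.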

S. meliloti [6] = assay: Growth curve in minimal medium; type: cell-based, Sinorhizobium meliloti; settings: 2 μM NCR247, OD 600 nm, 30° C
Outline: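 Strain RM1021 or its mutants are first grown in LBMC (LB with 2.5 mM CaCl₂ and 2.5 mM MgSO₄, 200 μg/ml streptomycin, 30°C). Overnight cultures are washed and subcultured 1:100 into minimal medium, either iron-free or with the stated iron, Mn or Zn supplement. Cultures shake continuously at 150 rpm and 30°C in a plate reader, with OD600 read every 60 min.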

[7] = test system: Porphyromonas gingivalis 2561; assay: Cell viability assay, P. gingivalis; type: cell-based
[8] = test system: S. meliloti bacteroids isolated from M. truncatula nodules; assay: 55Fe uptake by isolated bacteroids; type: cell-based, Sinorhizobium meliloti; settings: bacteroids from nodules of plants inoculated with wild type S. meliloti, NCR247 treated

| Substance | Kd [1] | binding of Fe(II) ferrous haem [2] | import of 55Fe (S. meliloti [3]; wild type S. meliloti, medium with sufficient iron (5 μM FeSO4), 2 μM NCR247, mean of three biological replicates) | uptake of 55Fe in irr deletion mutant compared to wild type (S. meliloti [3]; Δirr S. meliloti, NCR247 treated) | peroxidase activity of Aβ (1-42)-haem complex (Aβ (1-42)-haem complex) | total iron content of the cells (S. meliloti [4]) | sequestration of cytochrome haem (Cytochrome c) | rirA transcription ([5]; wild type S. meliloti, 2 μM NCR247 for 30 mins) | transcript levels of iron uptake genes ([5]; wild type S. meliloti, iron-replete medium, NCR247 treatment 30 mins) | expression of hmuP in ΔbacA strain ([5]; ΔbacA S. meliloti, 2 μM NCR247 for 30 mins) | growth rate of S. meliloti (S. meliloti [6]) | growth / viable cell number of Porphyromonas gingivalis [7] | uptake of Fe55 by bacteroids compared with untreated [8] |
| --- | --- | --- | --- | --- | --- | --- | --- | --- | --- | --- | --- | --- | --- |
| Aβ(1-42): human Aβ(1-42) amyloid peptide [reference compound] | 0.14 µM | – | – | – | – | – | – | – | – | – | – | – | – |
| RNGCIVDPRCPYQQCRRPLYCRRR [NCR247] | – | binds | markedly increased | diminished | quenches its peroxidase activity | elevated total iron content | cannot sequester cytochrome haem | reduced | increase in transcript levels of iron uptake genes | very little change in expression of hmuP | reduction in growth rate | can prevent the growth | increase uptake of Fe^55 |
| serum albumin | 40 µM | – | – | – | – | – | – | – | – | – | – | – | – |
